What all share (type): functional, cell-based
For one experiment, the system named is PC-3. Kind of experiment: Cytotoxicity against human PC3 cells assessed as cell growth inhibition after 48 hrs by MTT assay. Particulars: PC-3, 48 h. An outline of the steps: (§1)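 MTT assay. Cells were seeded at 1×10^4 per well in their medium with 10% FBS and allowed 24 h at 37 °C. Compound diluted in medium was added alongside a vehicle control and left for 48 h. MTT (0.5 mg/mL) was then added for 4 h, formazan dissolved in DMSO, and absorbance read at 570 nm. IC50 is the concentration inhibiting 50% of cells.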
(Formazan colour is commonly taken as a measure of viable cells.)

Another experiment has as its system HT-29. Kind of experiment: Cytotoxicity against human HT-29 cells assessed as cell growth inhibition after 48 hrs by MTT assay. The conditions noted are these: HT-29, 48 h. The method in brief: as §1
The next experiment relates to MCF7. Kind of experiment: Cytotoxicity against human MCF7 cells assessed as cell growth inhibition after 48 hrs by MTT assay. The conditions noted are these: MCF7, 48 h. An outline of the steps: as §1
The subject of another experiment is DU-145. Kind of experiment: Cytotoxicity against human DU145 cells assessed as cell growth inhibition after 48 hrs by MTT assay. The conditions noted are these: DU-145, 48 h. An outline of the steps: as §1
In another experiment the test system is A549. Kind of experiment: Cytotoxicity against human A549 cells assessed as cell growth inhibition after 48 hrs by MTT assay. The conditions noted are these: A549, 48 h. The method in brief: as §1
The subject of another experiment is HCT-116. In words: Cytotoxicity against human HCT116 cells assessed as cell growth inhibition after 48 hrs by MTT assay. The conditions noted are these: HCT-116, 48 h. The method in brief: as §1

For `COc1cc2c3c(c4cc(OC)c(OC)cc4c2cc1OC)C(c1ccc(F)cc1)CC(=O)N3` (stereo unspecified), the half-maximal inhibitory concentration (IC50) – broadly, the concentration needed to halve the response being measured – in the experiment with PC-3 was 19.9 µM; in the experiment on HT-29, 17.4 µM; with MCF7, 12.2 µM; in the experiment on DU-145, 11.1 µM; with A549, 6.29 µM; in the experiment on HCT-116 it was 16.2 µM.

Take `COc1cc2c3c(c4cc(OC)c(OC)cc4c2cc1OC)C(c1cccs1)CC(=O)N3` (stereo unspecified): the IC50 in the experiment on PC-3 is over 20 µM; with HT-29, 18.9 µM; with MCF7, over 20 µM; in the experiment on DU-145, over 20 µM; in the experiment on A549 it was 8.5 µM; in the experiment on HCT-116, 13.8 µM.

On to `COc1cc2c3c(c4cc(OC)c(OC)cc4c2cc1OC)C(c1ccc2c(c1)OCCO2)CC(=O)N3` (stereo unspecified), for which the IC50 in the experiment on PC-3 was 18.4 µM; in the experiment with HT-29, over 20 µM; in the experiment on MCF7 it was over 20 µM; in the experiment with DU-145, over 20 µM; in the experiment with A549 it was 7.95 µM; in the experiment on HCT-116 it was over 20 µM.

With `COc1cc2c3c(c4cc(OC)c(OC)cc4c2cc1OC)C(c1ccccc1)CC(=O)N3` (stereo unspecified), the IC50 in the experiment with PC-3 was over 20 µM; in the experiment on HT-29, over 20 µM; in the experiment on MCF7 it was over 20 µM; in the experiment on DU-145, 18.8 µM; in the experiment with A549, over 20 µM; with HCT-116 it was over 20 µM.

On to `COc1cc2c3c(c4cc(OC)c(OC)cc4c2cc1OC)C(c1ccc(Cl)cc1)CC(=O)N3` (stereo unspecified), for which the IC50 in the experiment with PC-3 was over 20 µM; with HT-29, 13.8 µM; in the experiment with MCF7, over 20 µM; with DU-145, 19 µM; in the experiment with A549, 6.49 µM; with HCT-116, 14.2 µM.

For the compound `COc1cc2c3c(c4cc(OC)c(OC)cc4c2cc1OC)C(c1cccc(Br)c1)CC(=O)N3` (stereo unspecified), the IC50 was over 20 µM in the experiment on PC-3; over 20 µM in the experiment with HT-29; over 20 µM with MCF7; 18.5 µM in the experiment on DU-145; over 20 µM with A549; over 20 µM in the experiment with HCT-116.

Take `COc1ccc(C2CC(=O)Nc3c2c2cc(OC)c(OC)cc2c2cc(OC)c(OC)cc32)cc1` (stereo unspecified): the IC50 is 19.1 µM in the experiment on PC-3; 16.7 µM with HT-29; over 20 µM with MCF7; 17 µM with DU-145; 8.94 µM in the experiment with A549; over 20 µM with HCT-116.

Turning to `COc1cc2c3c(c4cc(OC)c(OC)cc4c2cc1OC)C(c1ccc(O)c(O)c1)CC(=O)N3` (stereo unspecified), the IC50 with PC-3 was 19.8 µM; in the experiment on HT-29, 10.3 µM; in the experiment on MCF7 it was over 20 µM; in the experiment on DU-145 it was over 20 µM; with A549 it was 11.6 µM; in the experiment on HCT-116 it was 12.6 µM.

Take `COc1ccc(C2CC(=O)Nc3c2c2cc(OC)c(OC)cc2c2cc(OC)c(OC)cc32)cc1OC` (stereo unspecified): the half-maximal inhibitory concentration (IC50) with PC-3 is over 20 µM; in the experiment with HT-29 it was 12.2 µM; in the experiment with MCF7, over 20 µM; in the experiment with DU-145, 13.1 µM; in the experiment on A549 it was 4.09 µM; in the experiment on HCT-116, 8.12 µM.

For the compound `COc1cccc(C2CC(=O)Nc3c2c2cc(OC)c(OC)cc2c2cc(OC)c(OC)cc32)c1` (stereo unspecified), the IC50 was over 20 µM with PC-3; over 20 µM in the experiment on HT-29; over 20 µM in the experiment on MCF7; 18.9 µM in the experiment on DU-145; over 20 µM with A549; over 20 µM with HCT-116.

Consider `COc1cc2c3c(c4cc(OC)c(OC)cc4c2cc1OC)C(c1ccc(C)cc1)CC(=O)N3` (stereo unspecified), for which the IC50 in the experiment with PC-3 was over 20 µM; in the experiment on HT-29, over 20 µM; with MCF7 it was over 20 µM; in the experiment with DU-145 it was 16.9 µM; with A549, 16.7 µM; in the experiment with HCT-116 it was over 20 µM.

For `COc1cc2c3c(c4cc(OC)c(OC)cc4c2cc1OC)C(c1ccc(F)c(F)c1)CC(=O)N3` (stereo unspecified), the IC50 in the experiment with PC-3 is over 20 µM; in the experiment on HT-29 it was 17.9 µM; in the experiment with MCF7, over 20 µM; in the experiment with DU-145, over 20 µM; with A549, 7.78 µM; with HCT-116, 13.4 µM.

For the compound `COc1cc2c3c(c4cc(OC)c(OC)cc4c2cc1OC)C(c1cccc2ccccc12)CC(=O)N3` (stereo unspecified), the IC50 in the experiment on HT-29 is 18.4 µM; in the experiment on MCF7 it was over 20 µM; in the experiment on DU-145 it was 16.1 µM; in the experiment with A549 it was 14.7 µM; in the experiment on HCT-116, 17.2 µM.

Regarding `COc1cc2c3c(c4cc(OC)c(OC)cc4c2cc1OC)C(c1sccc1C)CC(=O)N3` (stereo unspecified), the IC50 was over 20 µM in the experiment with PC-3; over 20 µM with HT-29; over 20 µM in the experiment with MCF7; 19.6 µM with DU-145; 15.4 µM in the experiment with A549; over 20 µM with HCT-116.

Regarding `COc1cc([C@@H]2c3cc4c(cc3[C@@H](O[C@@H]3O[C@@H]5CO[C@@H](C)O[C@H]5[C@H](O)[C@H]3O)[C@H]3COC(=O)[C@H]23)OCO4)cc(OC)c1O` [ETOPOSIDE], the IC50 was 5.4 µM in the experiment with PC-3; 2.03 µM with MCF7; 2.13 µM with DU-145; 3.25 µM with A549; 2.6 µM in the experiment with HCT-116.

Turning to `COc1cc2c3c(c4cc(OC)c(OC)cc4c2cc1OC)C(c1cccc(C(F)(F)F)c1)CC(=O)N3` (stereo unspecified), the IC50 in the experiment with PC-3 was 18.5 µM; in the experiment with HT-29, 18.7 µM; with MCF7 it was over 20 µM; with DU-145, 6.19 µM; in the experiment with A549, 5.03 µM; with HCT-116, 15.4 µM.

Consider `COc1cc2c3c(c4cc(OC)c(OC)cc4c2cc1OC)C(c1ccc(C(C)C)cc1)CC(=O)N3` (stereo unspecified), for which the IC50 is over 20 µM in the experiment with PC-3; 16 µM in the experiment with HT-29; over 20 µM in the experiment on MCF7; 18.2 µM in the experiment with DU-145; 8.84 µM in the experiment with A549; over 20 µM in the experiment with HCT-116.

As to `COc1cc2c3c(c4cc(OC)c(OC)cc4c2cc1OC)C(c1ccc(Br)cc1)CC(=O)N3` (stereo unspecified), the half-maximal inhibitory concentration (IC50) in the experiment with PC-3 is over 20 µM; with HT-29 it was 15.5 µM; in the experiment on MCF7 it was over 20 µM; in the experiment on DU-145, over 20 µM; in the experiment with A549 it was 7.16 µM; with HCT-116, 16.5 µM.

These data come from ChEMBL document CHEMBL4219132, “Sulfamic acid promoted one-pot synthesis of phenanthrene fused-dihydrodibenzo-quinolinones: Anticancer activity, tubulin polymerization inhibition and apoptosis inducing studies” (Bioorg Med Chem, 2018).
